Source: PubChem BioAssay
HCV core dimer = HCV core protein dimerization inhibition; TR-FRET GST/Flag-core106 dimerization, 1536-well; inhibition, % at 5 µM; 300,000 compounds, 0.33% hits; AID 1899;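 active = inhibition above the mean of all tested compounds plus 3 SD, set per screening campaign, cut at about 45% in these data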
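Test system: GST/Flag-tagged HCV core106 proteins; Medium: KF-containing HEPES buffer, pH 7.45, DTT, CHAPS, BSA; Times: compound-protein-antibody incubation 4 h at 22.5 °C; Detection: TR-FRET 671 and 617 nm emission; Benchmarks: wells lacking GST-core106 and wells with excess unlabelled core106.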
Tb MetRS inh = blocks T. brucei methionyl-tRNA synthetase activity | 360,000 compounds, 0.4% hits | AID 624268 | purified T. brucei MetRS, ATP depletion, Kinase-Glo luminescence | inhibition, % at 11.9 µM;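 active = inhibition above a per-plate cutoff of the control wells' mean inhibition plus 3 SD, cut at about 5.5% in these data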;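 also: 0% = DMSO wells median and 100% = median of wells with control inhibitor compound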
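Material – parasite MetRS enzyme · Medium – HEPES-MgCl2-KCl buffer plus DTT, spermine, BSA, pyrophosphatase · Reagent – ATP, methionine and E. coli bulk tRNA substrates · Times – 15 min enzyme-compound preincubation, 2 h reaction, 10 min detection, 25 °C · Measured by – luminescence of leftover ATP · Evaluation – percent inhibition relative to median high and low control wells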
NS3 helicase inh = HCV NS3 helicase inhibition | inhibition, % at 10.9 µM | 290,000 compounds, 0.56% hits | AID 1800 | NS3 helicase DNA unwinding, Cy5 molecular beacon fluorescence;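 active = inhibition above the mean of all tested compounds plus 3 SD, set per campaign, cut at about 35% in these data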;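 also: 0% = DMSO wells and 100% = thioflavine S control wells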
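System: NS3 helicase fragment of HCV / Schedule: 1 h at 25 °C / Control set: DMSO alone as 0% and 110 µM thioflavine S as 100% / Reagent: Cy5/quencher beacon DNA duplex and ATP to start / Technique: Cy5 fluorescence / Replication: singlicate / Evaluation: % inhibition of end-to-start signal ratio versus controls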
Hep lipid drop = modulators of hepatic lipid droplet formation | AML12 mouse hepatocytes, oleate lipid droplets, BODIPY imaging | inhibition, % at 6.5 µM | 240,000 compounds, 0.4% hits | AID 1656;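 active = lipid droplet intensity inhibited by at least 50%, with more than 500 cells counted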
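System: AML12 hepatocytes (mouse). Probe or stimulus: oleic acid at 100 µM to induce lipid droplet formation. Times: overnight treatment with compound plus oleate. Detection: Image-based BODIPY and DAPI two-channel analysis. Evaluation: percent inhibition of filter-corrected integrated lipid droplet intensity per well.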
Tb MetRS conf = Trypanosoma brucei MetRS inhibition confirmed | shares compounds with Tb MetRS inh | T. brucei MetRS enzyme, luminescence (ATP depletion) | inhibition, % at 11.9 µM | 1,400 compounds, 93% hits | AID 624412; in the data active = inhibition above about 7%
Jurkat cytotox = Jurkat T cell cytotoxicity for MetRS hits; shares compounds with Tb MetRS inh; Jurkat cells viability, ATP luminescence; inhibition, % at 8.3 µM; 1,400 compounds, 12% hits; in the data active = inhibition above about 15%;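 also: 0% = vehicle and 100% = reference inhibitor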
TbMetRS FP orth = inhibits T. brucei methionyl tRNA synthetase in orthogonal FP test; purified T. brucei MetRS, fluorescence polarization; inhibition, % at 11.9 µM; shares compounds with Tb MetRS inh; 1,400 compounds, 44% hits; in the data active = inhibition above about 17%;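 also: 0% = vehicle wells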
* = called active by the depositor; / = no result shown. The list is not random: actives were taken first. Their share in the collection is about 1.3%.

SMILES | HCV core dimer | Tb MetRS inh | NS3 helicase inh | Hep lipid drop | Tb MetRS conf | Jurkat cytotox | TbMetRS FP orth
CCc1nc2ccc(C(=O)N3CCN(S(=O)(=O)CC)CC3)cn2c1N(C)Cc1cccs1 | / | 0 | / | / | / | / | /
COc1ccccc1NS(=O)(=O)c1cccc(NC(=O)Nc2ccccc2)c1 | 3 | 88* | -9 | -34 | 100* | 13 | 105*
O=C(CNC(=O)c1ccc(Br)o1)NCc1ccc(Cl)cc1Cl | / | 18* | 1 | -1 | 45* | -3 | 15
Cc1ccc(NC(=O)CCC(=O)OCc2ccc(Br)cc2)cc1 | -6 | 17* | 0 | -8 | 26* | -6 | 12
Cc1ccc(NC(=O)CN(C)C(=O)c2ccc(-n3cncn3)c([N+](=O)[O-])c2)cc1 | -4 | 10* | / | / | 38* | -1 | 16
Cc1cc(Cl)ccc1OCCCC(=O)NNC(=O)c1ccccc1O | -9 | 6.0* | / | / | 25* | 11 | 22*
Cc1ccc(S(=O)(=O)Nc2ccnc3ccccc23)cc1 | 5 | 7.0* | 8 | 7 | 15* | 8 | 8
Cc1ccc2[nH]c3c(c2c1)CCc1cn[nH]c1-3 | -29 | 22* | -5 | 2 | 12* | 2 | 47*
Cc1ccccc1N=C1SC(CC(=O)Nc2ccc3ccccc3c2)C(=O)N1Cc1ccccn1 (stereo not drawn) | 14 | -1 | -17 | -26 | / | / | /
CCCC(=O)N1CCC1(C)C(=O)Nc1cc(OC)ccc1OC (stereo not drawn) | / | 0 | / | / | / | / | /
Cc1ccc(NC(=O)COC(=O)C2(c3ccc(Cl)cc3)CCCC2)cc1 | -1 | 6.9* | 6 | 8 | 12* | 3 | 12
COCCCN1CC(=O)N2C(c3cccc(OC)c3)c3[nH]c4ccccc4c3C[C@H]2C1=O (stereo partly drawn) | -12 | 12* | 10 | 1 | 24* | 4 | 6
O=S(=O)(/C(=C/c1ccc(C(F)(F)F)cc1)c1nc2ccccc2[nH]1)c1ccccc1 | 4 | 1 | 3 | -34 | / | / | /
CC1CCCCC1NC(=O)c1nn(C)c2c1CS(=O)(=O)c1ccccc1-2 (stereo not drawn) | 2 | 0 | 1 | -2 | / | / | /
CC(Oc1ccc2ccc(=O)oc2c1)C(=O)NC(Cc1c[nH]c2ccc(O)cc12)C(=O)O (stereo not drawn) | -2 | 1 | 16 | -8 | / | / | /
CCCCCCn1c(N2CCN(c3cccc(Cl)c3)CC2)nc2c1c(=O)[nH]c(=O)n2C | 15 | 0 | -3 | / | / | / | /
Cc1ccc2nc(C3CCCN(C(=S)Nc4ccccc4C)C3)[nH]c2c1 (stereo not drawn) | 4 | 6.8* | -1 | / | 46* | 3 | 22*
C=CCNC(=S)NNC(=O)c1ccc(=O)n(Cc2ccc(Cl)cc2Cl)c1 | -1 | 34* | 3 | -19 | 44* | 6 | 32*
CS(=O)(=O)N1CCN(c2ccccc2NC(=O)Nc2cccc(Cl)c2)CC1 | -6 | 8.4* | -32 | -4 | 24* | -4 | 74*
OC(COc1ccc(Cl)cc1Cl)Cn1ccnc1 (stereo not drawn) | 1 | 6.0* | 6 | / | 14* | -1 | 4
Cc1ccc(NC(=O)CN(C)C(=O)c2ccc(C(F)(F)F)cc2)cc1 | -12 | 6.2* | 1 | 1 | 26* | 6 | 10
CCCCNC(=O)C1(C)CCCCN1C(=O)c1cccs1 (stereo not drawn) | / | 0 | / | / | / | / | /
O=C(COC(=O)CCCOc1ccccc1)NC1CCS(=O)(=O)C1 (stereo not drawn) | 2 | -1 | / | / | / | / | /
COc1ccc(C2=NS(=O)(=O)N(C)C(C(=O)N3CCCCC3)=C2)cc1OC | 7 | 0 | -6 | -56 | / | / | /
CC(O)(CC(=O)O)CC(=O)O | 2 | / | / | / | / | / | /
SMILES | HCV core dimer | Tb MetRS inh | NS3 helicase inh | Hep lipid drop | Tb MetRS conf | Jurkat cytotox | TbMetRS FP orth
O=C1C2C3CCCC3=C3CCCC3C2C(=O)N1c1cccc(Cl)c1 (stereo not drawn) | 31 | 0 | 9 | / | / | / | /
C#CCNC(=O)C[C@@H]1C[C@@]2(C(=O)OC)CC(C)(C)CC=C2N(CCc2ccc(OC)c(OC)c2)C1=O | / | -1 | / | / | / | / | /
Nc1nc(Cl)cc(=O)n1Cc1ccc(Cl)cc1 | 1 | 9.4* | / | / | 18* | 2 | 4
Cc1nc2nc(SCc3nc4ccccc4[nH]3)[nH]c2cc1Br | -3 | 13* | 6 | 11 | 18* | 0 | 12
O=C(Nc1cccc([N+](=O)[O-])c1)C12CC3CC(C1)CC(n1cnc([N+](=O)[O-])n1)(C3)C2 | -4 | 0 | -3 | / | / | / | /
C#CCNC(=O)C1=C[C@@H](c2ccc(C#C)cc2)[C@H](CCCO)[C@@H](OCC)O1 | 7 | 0 | -3 | 4 | / | / | /
Cc1cccc(CSCCNC(=O)Nc2ccccc2)c1 | -3 | 15* | 2 | -4 | 24* | -5 | 14
Cc1cc(C(=O)NCC(=O)Nc2c(C)cccc2C)c2ccccc2n1 | / | 11* | / | / | 3 | 0 | -2
Cc1nnc(NC(=O)CSc2nnc3c(n2)[nH]c2ccc(Br)cc23)s1 | 8 | 12* | -2 | 17 | 63* | 11 | 54*
CC(C)(C)C(=O)c1c(N)[nH]c(C(=O)c2ccccc2)c1-c1ccc(Br)cc1 | / | -1 | / | / | / | / | /
COc1cc(/C=C2\SC(c3ccc(C)cc3)=NC2=O)cc(OC)c1O | -40 | 0 | -5 | -5 | / | / | /
Cc1ccc(NC(=O)c2ccc(-n3cccn3)c([N+](=O)[O-])c2)cc1 | 2 | 0 | 3 | / | / | / | /
CO[C@@H]1CN(C)C(=O)c2cc(NC(=O)Nc3cc(F)ccc3F)ccc2OC[C@H](C)N(C(=O)c2cnccn2)C[C@@H]1C | / | 6.2* | / | / | 14* | 0 | 1
Nc1nc2n(n1)C(c1ccco1)CC(c1ccc(Cl)cc1Cl)N2 (stereo not drawn) | -7 | 9.6* | -4 | 16 | 18* | 5 | 1
COc1cccc(C(O)c2ncc(-c3cccc(F)c3)[nH]2)c1 (stereo not drawn) | / | 1 | / | / | / | / | /
COc1ccc(CNC(=O)CSc2nnc3c(n2)[nH]c2ccccc23)cc1 | -3 | 42* | 3 | 10 | 81* | 4 | 75*
Cc1scc(C(=O)N/N=C/c2ccco2)c1C | -2 | 0 | 1 | 9 | / | / | /
O=NN(CCCl)C(=O)NCC1=C[N+](=O)CC=C1 | / | -1 | / | / | / | / | /
COc1cc(CC(=O)C(=O)O)oc(=O)c1 | / | 0 | / | / | / | / | /
O=C1c2ccncc2C(=O)N1Cc1cccc(Cl)c1 | 4 | 0 | 2 | / | / | / | /
N=C1C(c2nc(-c3ccc(Cl)cc3)cs2)=C(O)CN1NC(=O)c1ccc(O)cc1 | 23 | 0 | 14 | 0 | / | / | /
COc1cc(CN2CCN(Cc3c[nH]c4ccccc34)CC2CCO)cc(OC)c1 (stereo not drawn) | / | 0 | -18 | 0 | / | / | /
COc1cccc(-c2cnc3c(NC=O)cc(-c4cccc(C(=O)N(C)C)c4)cn23)c1 | / | 0 | / | / | / | / | /
